# Test results from ChEMBL document CHEMBL4680097 (J Med Chem, 2016).
# pIC50: −log10 of the molar value. Activity calls are given as the source filed them. The calls are words filed in the database; no cut-off is given here.
# How the values were obtained:
# HCT-116 = experiment: Growth inhibition of human HCT-116 cells incubated for 96 hrs by MTS assay; format: functional
# [1] = system: Panel NCI-60 (60 carcinoma cell lines); experiment: Growth inhibition of human NCI-60 cells at 10 uM; format: functional; conditions: read-out: GI
# How it was run: (§1)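 NCI-60 human tumour cell line panel; initial single-dose screen at 10 μM, growth inhibition reported per cell line.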
# [2] = system: Panel NCI-60 (60 carcinoma cell lines); experiment: Growth inhibition of human NCI-60 cells assessed as cell growth at 10 uM; format: functional; conditions: read-out: Activity; how it was run: as §1
# [3] = target: T1, Histone deacetylase (Homo sapiens) (UniProt Q13547+O15379+Q9UBN7+Q92769+Q9UQL6+Q8WUI4+Q9BY41+Q96DB2+P56524+Q9UKV0+Q969S8); experiment: Inhibition of HDAC in human HCT-116 cells assessed increase in global histone H3 lysine 9 acetylation at 100 nM incubated for 24 hrs by Western blot analysis; format: cell-based
# How it was run: (§2)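 HCT116 cells exposed 24 h at 10 nM, 100 nM or 1 μM; global histone H3 lysine 9 acetylation detected by Western blot.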
# [4] = target: T1, Histone deacetylase (Homo sapiens); experiment: Inhibition of HDAC in human HCT-116 cells assessed increase in global histone H3 lysine 9 acetylation at 10 nM incubated for 24 hrs by Western blot analysis; format: cell-based; how it was run: as §2
# Histone deacetylase 1 [5] = target: T2, Histone deacetylase 1 (Homo sapiens, UniProt Q13547); experiment: Inhibition of recombinant HDAC1 (unknown origin) at 1 uM incubated for 15 mins before substrate addition and measured after 30 to 45 mins by HDAC-Glo substrate
# How it was run: (§3)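 HDAC isoforms captured from HeLa cell lysate with plate-bound isoform-specific antibodies (lysate 100 µg/mL for HDAC1/2, 1 mg/mL for HDAC3/6); inhibitor in DMSO preincubated 15 min at room temperature, then HDAC-Glo substrate/developer 30–45 min; luminescence, background-corrected against no-antibody wells; % activity vs DMSO control; at least two independent trials, mean ± standard error. Concentrations are final.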
# Histone deacetylase 2 [6] = target: T3, Histone deacetylase 2 (Homo sapiens, UniProt Q92769); experiment: Inhibition of recombinant HDAC2 (unknown origin) at 1 uM incubated for 15 mins before substrate addition and measured after 30 to 45 mins by HDAC-Glo substrate; how it was run: as §3
# Histone deacetylase 3 [7] = target: T4, Histone deacetylase 3 (Homo sapiens, UniProt O15379); experiment: Inhibition of recombinant HDAC3 (unknown origin) at 1 uM incubated for 15 mins before substrate addition and measured after 30 to 45 mins by HDAC-Glo substrate; how it was run: as §3
# Histone deacetylase 1 [8] = target: T2, Histone deacetylase 1; experiment: Inhibition of recombinant HDAC1 (unknown origin) at 250 nM incubated for 15 mins before substrate addition and measured after 30 to 45 mins by HDAC-Glo substrate; how it was run: as §3
# Histone deacetylase 2 [9] = target: T3, Histone deacetylase 2; experiment: Inhibition of recombinant HDAC2 (unknown origin) at 250 nM incubated for 15 mins before substrate addition and measured after 30 to 45 mins by HDAC-Glo substrate; how it was run: as §3
# Histone deacetylase 3 [10] = target: T4, Histone deacetylase 3; experiment: Inhibition of recombinant HDAC3 (unknown origin) at 250 nM incubated for 15 mins before substrate addition and measured after 30 to 45 mins by HDAC-Glo substrate; how it was run: as §3
# Histone deacetylase 1 [11] = target: T2, Histone deacetylase 1; experiment: Inhibition of recombinant HDAC1 (unknown origin) incubated for 15 mins before substrate addition and measured after 30 to 45 mins by HDAC-Glo substrate; how it was run: as §3
# Histone deacetylase 2 [12] = target: T3, Histone deacetylase 2; experiment: Inhibition of recombinant HDAC2 (unknown origin)incubated for 15 mins before substrate addition and measured after 30 to 45 mins by HDAC-Glo substrate; how it was run: as §3
# Histone deacetylase 3 [13] = target: T4, Histone deacetylase 3; experiment: Inhibition of recombinant HDAC3 (unknown origin)incubated for 15 mins before substrate addition and measured after 30 to 45 mins by HDAC-Glo substrate; how it was run: as §3
# Homo sapiens [14] = species: Homo sapiens; experiment: Selectivity index, ratio of IC50 for recombinant HDAC6 (unknown origin) to IC50 for recombinant HDAC1 (unknown origin)
# Homo sapiens [15] = species: Homo sapiens; experiment: Selectivity index, ratio of IC50 for recombinant HDAC6 (unknown origin) to IC50 for recombinant HDAC2 (unknown origin)
# Homo sapiens [16] = species: Homo sapiens; experiment: Selectivity index, ratio of IC50 for recombinant HDAC6 (unknown origin) to IC50 for recombinant HDAC3 (unknown origin)
# Histone deacetylase 1 [17] = target: T2, Histone deacetylase 1; experiment: Inhibition of recombinant HDAC1 (unknown origin) at 2 uM incubated for 15 mins before substrate addition and measured after 30 to 45 mins by HDAC-Glo substrate; how it was run: as §3
# Histone deacetylase 2 [18] = target: T3, Histone deacetylase 2; experiment: Inhibition of recombinant HDAC2 (unknown origin) at 2 uM incubated for 15 mins before substrate addition and measured after 30 to 45 mins by HDAC-Glo substrate; how it was run: as §3
# Histone deacetylase 3 [19] = target: T4, Histone deacetylase 3; experiment: Inhibition of recombinant HDAC3 (unknown origin) at 2 uM incubated for 15 mins before substrate addition and measured after 30 to 45 mins by HDAC-Glo substrate; how it was run: as §3
# T3 sequence (Q92769 whole entry): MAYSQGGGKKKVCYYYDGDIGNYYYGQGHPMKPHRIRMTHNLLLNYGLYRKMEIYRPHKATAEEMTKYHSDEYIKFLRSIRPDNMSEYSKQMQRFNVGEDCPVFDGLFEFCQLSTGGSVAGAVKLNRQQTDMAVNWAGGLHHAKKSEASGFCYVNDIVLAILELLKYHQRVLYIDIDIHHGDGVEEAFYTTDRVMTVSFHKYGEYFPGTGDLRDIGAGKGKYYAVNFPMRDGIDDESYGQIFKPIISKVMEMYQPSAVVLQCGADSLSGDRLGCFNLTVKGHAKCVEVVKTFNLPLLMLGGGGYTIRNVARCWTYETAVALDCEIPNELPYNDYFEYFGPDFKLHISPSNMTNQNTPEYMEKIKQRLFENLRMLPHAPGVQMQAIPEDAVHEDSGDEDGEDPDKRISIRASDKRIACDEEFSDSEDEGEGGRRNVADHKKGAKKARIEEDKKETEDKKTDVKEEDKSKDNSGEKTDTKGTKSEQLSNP
# T2 sequence (Q13547 whole entry, canonical isoform): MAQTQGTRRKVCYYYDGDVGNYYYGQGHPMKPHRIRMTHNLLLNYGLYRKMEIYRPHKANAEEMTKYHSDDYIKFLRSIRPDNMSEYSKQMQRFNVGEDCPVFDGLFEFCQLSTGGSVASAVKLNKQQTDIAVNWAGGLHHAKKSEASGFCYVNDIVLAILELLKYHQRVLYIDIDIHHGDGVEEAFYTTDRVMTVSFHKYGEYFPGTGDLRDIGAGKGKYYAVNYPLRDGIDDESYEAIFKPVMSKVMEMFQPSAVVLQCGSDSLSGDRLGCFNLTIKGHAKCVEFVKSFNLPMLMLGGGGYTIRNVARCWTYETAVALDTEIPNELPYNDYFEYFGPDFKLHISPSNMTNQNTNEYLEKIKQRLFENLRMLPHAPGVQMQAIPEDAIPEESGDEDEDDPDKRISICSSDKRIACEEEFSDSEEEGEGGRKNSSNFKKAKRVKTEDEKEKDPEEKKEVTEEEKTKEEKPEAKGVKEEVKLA
# T4 sequence (O15379 whole entry): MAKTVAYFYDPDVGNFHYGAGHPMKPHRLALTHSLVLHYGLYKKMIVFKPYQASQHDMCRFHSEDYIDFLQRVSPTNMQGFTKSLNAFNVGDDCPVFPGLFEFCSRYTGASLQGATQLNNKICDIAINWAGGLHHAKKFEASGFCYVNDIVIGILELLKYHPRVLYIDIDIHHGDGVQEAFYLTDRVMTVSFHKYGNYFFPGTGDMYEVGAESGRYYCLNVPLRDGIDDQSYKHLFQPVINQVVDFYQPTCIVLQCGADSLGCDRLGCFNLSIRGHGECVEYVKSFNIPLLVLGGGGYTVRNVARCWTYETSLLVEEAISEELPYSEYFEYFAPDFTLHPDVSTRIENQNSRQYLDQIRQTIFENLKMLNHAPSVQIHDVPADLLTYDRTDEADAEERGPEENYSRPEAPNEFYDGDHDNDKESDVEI
Compound,GI50 (HCT-116) [nM],inhibition of growth at 10 µM [1] [%],growth at 10 µM [2] [%],inhibition [3],Increase in histone H3K9 acetylation (qualitative call) [4],inhibition (Histone deacetylase 1 [8]),inhibition (Histone deacetylase 2 [9]),inhibition (Histone deacetylase 3 [10]),also measured
CCCCCCCC(=O)SCC/C=C/[C@@H]1CC(=O)NCc2cccc(n2)CN(C)CC(=O)N[C@@H](C(C)C)C(=O)O1,800,60,40.8,Active,,,,,
CCCCCCCC(=O)SCC/C=C/[C@@H]1CC(=O)NCc2cccc(n2)CN(Cc2ccc(C(F)(F)F)cc2)CC(=O)N[C@@H](C(C)C)C(=O)O1,3200,,0.43,,Active,,,,inhibition (Histone deacetylase 1 [5]): inactive; inhibition (Histone deacetylase 2 [6]): inactive; inhibition (Histone deacetylase 3 [7]): inactive
CCCCCCCC(=O)SCC/C=C/[C@@H]1CC(=O)NCc2cccc(n2)-c2cccc(n2)C(=O)N[C@@H](C(C)C)C(=O)O1,75,,-16.2,,Active,Active,Active,Active,pIC50 (Histone deacetylase 1 [11]): 7.68; pIC50 (Histone deacetylase 2 [12]): 7.55; pIC50 (Histone deacetylase 3 [13]): 7.57; Ratio IC50 (Homo sapiens [14]): 619; Ratio IC50 (Homo sapiens [15]): 464; Ratio IC50 (Homo sapiens [16]): 481
CCCCCCCC(=O)SCC/C=C/[C@@H]1CC(=O)NCc2nc(cs2)C2=N[C@@](C)(CS2)C(=O)N[C@@H](C(C)C)C(=O)O1 [LARGAZOLE],65,60,,,Active,,,,pIC50 (Histone deacetylase 1 [11]): 7.21; pIC50 (Histone deacetylase 2 [12]): 7.19
CCCCCCCC(=O)SCC/C=C/[C@@H]1CC(=O)NCc2cccc(n2)CN(Cc2ccccc2)CC(=O)N[C@@H](C(C)C)C(=O)O1,> 5000,,-4.39,,Active,inactive,inactive,inactive,
CCCCCCCC(=O)SCC/C=C/[C@@H]1CC(=O)NCCOCCOCC(=O)N[C@@H](C(C)C)C(=O)O1,750,60,38.6,Active,,,,,inhibition (Histone deacetylase 1 [17]): Active; inhibition (Histone deacetylase 2 [18]): Active; inhibition (Histone deacetylase 3 [19]): Active
CCCCCCCC(=O)SCC/C=C/[C@@H]1CC(=O)NCc2cccc(n2)CN(Cc2cccc3ccccc23)CC(=O)N[C@@H](C(C)C)C(=O)O1,> 5000,,34.9,inactive,,,,,inhibition (Histone deacetylase 1 [17]): Active; inhibition (Histone deacetylase 2 [18]): Active; inhibition (Histone deacetylase 3 [19]): Active
CCCCCCCC(=O)SCC/C=C/[C@@H]1CC(=O)NCc2cccc(n2)CN(Cc2ccc(Cl)cc2)CC(=O)N[C@@H](C(C)C)C(=O)O1,2670,,1.42,,Active,inactive,inactive,inactive,
CCCCCCCC(=O)SCC/C=C/[C@@H]1CC(=O)NCc2cccc(n2)CN(Cc2ccc(OC)cc2)CC(=O)N[C@@H](C(C)C)C(=O)O1,4250,,5.41,,Active,inactive,inactive,inactive,
